Measured values published in PubChem BioAssay.
Results filed as inconclusive are left out.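 Rule for the calls, unless noted: active = viability increase at or above a cutoff of the median across tested compounds plus 3 SD (cut at about 8.5% in these data, passing the limit was not always enough); inconclusive = some gains above the cutoff, reason not given; inactive = the rest.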

Key:
[1] = S. cerevisiae growth inhibition in permissive medium (OD615), pilot counter-assay for S. cerevisiae lifespan shortening project, permissive growth control (AID 705;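 active = growth inhibition above 25% in both replicates, a cutoff set 3 SD above the mean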); details: OD615, 24 h, at 10 µM, stronger effect = higher value
Procedure, shortened: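 Material: engineered DeaD yeast; compound dosing: one dose 10 µM, DMSO 0.25% final; measure: yeast growth inhibition indicated by reduced 24 h OD615; detection: OD615 turbidity read; incubation: cells pre-grown 4 h, then 24 h compound exposure, 30 °C humidified; medium: permissive synthetic complete medium with raffinose and galactose carbon sources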

[2] = S. cerevisiae growth inhibition in restrictive medium, OD615, pilot screen, restrictive growth control, yeast lifespan reduction project (AID 706;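 active = growth inhibition above a set limit, 3 SD over mean compound inhibition, in both replicates, cut at about 43% in these data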;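 note: modified DeaD lifespan yeast strain shifted to restrictive glucose medium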); details: OD615, 48 h, at 10 µM, stronger effect = higher value
Procedure, shortened: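 material = engineered S. cerevisiae DeaD strain | medium = glucose-based CSMM-D restrictive medium | times = 4 h pre-incubation, 48 h exposure at 30 °C | technique = OD615 absorbance reading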

[3] = doxorubicin toxicity protection in MRP-1 cells – H69AR cells, CellTiter-Glo, duplicate, MRP-1 activator project, pilot screen (AID 807); details: H69AR viability with doxorubicin, CellTiter-Glo luminescence; at 10 µM; stronger effect = higher value;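 note: compound pretreatment 18-22 h then 72 h combined with doxorubicin; 0% = doxorubicin alone and 100% = vehicle without doxorubicin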
[4] = viability of HCT116 without oncogenic beta-catenin – human colon tumor cells, pilot screen (AID 823;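 active = cell viability at or below a set limit in both duplicate runs, the limit being the all-compound median minus 4 SD, cut at about 23% in these data, passing the limit was not always enough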;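 note: 0% = wells killed by 20 µM Hyamine and 100% = untreated DMSO cell wells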); details: HCT116 beta-catenin knockout viability, CellTiter-Glo, 60 h; at 10 µM; stronger effect = lower value
[5] = viability of PTEN-null HCT116 cells – cell-based, HCT116 clonal line, CellTiter-Glo, pilot screen (AID 824;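 active = viability at or below 27.92% in each of two runs, the all-compound median minus 4 SD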;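 note: 0% = 20 µM Hyamine control and 100% = vehicle cell control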); details: HCT116 PTEN-deleted viability, 60 h, at 10 µM, stronger effect = lower value
[6] = RAM pathway blockade in budding yeast – dse1pr::URA3 reporter, 5-FOA selection, pilot screen (AID 869;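 active = inhibition over a set limit, the all-compound mean plus 3 SD, in both replicate runs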;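 note: 0% = DMSO wells with no growth and 100% = 10 µM 1-NA-PP1 with full growth; RAM network block rescues cells from 5-FOA so hits raise OD615 growth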); details: S. cerevisiae dse1pr::URA3 5-FOA growth, OD615, 2 d; at 10 µM; stronger effect = higher value; strain carries analog-sensitive mutant Cbk1 kinase
[7] = RAM signaling pathway blockade in yeast – S. cerevisiae, Pdr1DBD-CYC8 efflux-inhibited sensitized strain, primary screen (AID 1298;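 active = RAM network inhibition above 8.4% in each of two replicates, 3 SD over the compound average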;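 note: 0% = DMSO untreated cells without growth and 100% = 10 µM 1-NA-PP1 full growth; higher means more yeast growth rescued from 5-FOA killing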); details: S. cerevisiae cbk1-as DSE1-URA3 strain, 5-FOA growth OD615, 2 d; at 50 µM; stronger effect = higher value

CCCCN(C)CCNC(=O)Cn1c(=O)sc2ccccc21
inactive: growth inhibition [1] -0.71% | growth inhibition [2] 4.21% | viability increase [3] -2.43% | viability [4] 99% | viability [5] 96.6% | inhibition [6] 1.31% | RAM network inhibition [7] 5.27%

c1ccc2cc3[nH]c(CN4CCCCC4)nc3cc2c1
inactive: growth inhibition [1] -19.8% | growth inhibition [2] -13.4% | viability increase [3] -2.94% | viability [4] 95.9% | viability [5] 87.6% | inhibition [6] 1.58% | RAM network inhibition [7] 5.29%

Cc1nn(C)cc1CN(C)C(=O)c1sc2cccc(Cl)c2c1Cl
inactive: growth inhibition [1] -4.77% | growth inhibition [2] 5.83% | viability increase [3] 0.61% | viability [4] 84.1% | viability [5] 82.1% | inhibition [6] -0.12% | RAM network inhibition [7] 3.58%

Cc1nnc(SCC(=O)NC(C)c2ccccc2)[nH]c1=O (stereo unspecified)
inactive: growth inhibition [1] -10.9% | growth inhibition [2] -9.25% | viability increase [3] -1.16% | viability [4] 101% | viability [5] 99.3% | inhibition [6] 4.54% | RAM network inhibition [7] 5.85%

CCOC(=O)c1ccc(N2C(=O)c3n[nH]c(C)c3C2c2ccccn2)cc1 (stereo unspecified)
inactive: growth inhibition [1] 0.375% | growth inhibition [2] 3.62% | viability increase [3] 0.57% | viability [4] 108% | viability [5] 114% | inhibition [6] 0.195% | RAM network inhibition [7] 3.09%

CC1(C)Oc2ccc3ccc(=O)oc3c2/C(=C/N)C1=O
inactive: growth inhibition [1] -6.37% | growth inhibition [2] -4.45% | viability increase [3] -4.51% | viability [4] 88.5% | viability [5] 81.7% | inhibition [6] 0.535% | RAM network inhibition [7] -0.57%

CCOC(=O)N1CCN(C(=O)C(NC(=O)C2CCC(C)CC2)C(C)C)CC1 (stereo unspecified)
inactive: growth inhibition [1] 10.9% | growth inhibition [2] 7.68% | viability increase [3] -0.76% | viability [4] 101% | viability [5] 99.9% | inhibition [6] -0.215% | RAM network inhibition [7] -0.98%

CCSc1nnc2c(n1)OC(c1ccc(C(=O)O)cc1)N(C(C)=O)c1ccccc1-2 (stereo unspecified)
inactive: growth inhibition [1] -10.1% | growth inhibition [2] -2.9% | viability increase [3] -1.34% | viability [4] 107% | viability [5] 100% | inhibition [6] 1.66% | RAM network inhibition [7] 2.35%

CCC(Cc1ccccc1)NC(=O)CN1C(=O)CSc2ncccc21 (stereo unspecified)
inactive: growth inhibition [1] -2.26% | growth inhibition [2] -14.6% | viability increase [3] -2.81% | viability [4] 85% | viability [5] 75.7% | inhibition [6] 0.665% | RAM network inhibition [7] -0.97%

Cn1c(=O)c2c(nc(CN3CCN(C(=O)c4ccco4)CC3)n2Cc2ccccc2F)n(C)c1=O
inactive: growth inhibition [1] -1.06% | growth inhibition [2] -6.51% | viability increase [3] -4.26% | viability [4] 101% | viability [5] 89.8% | inhibition [6] 2.1% | RAM network inhibition [7] 3.22%

Cc1nc2ccc(S(=O)(=O)NC(C(=O)NC3CCCC3)C(C)C)cc2s1 (stereo unspecified)
inactive: growth inhibition [1] -5.81% | growth inhibition [2] -1.42% | viability increase [3] -0.4% | viability [4] 102% | viability [5] 101% | inhibition [6] 1.04% | RAM network inhibition [7] 1.87%

COc1ccccc1-c1cc(C(=O)N2CCCCC2)no1
inactive: growth inhibition [1] -6.35% | growth inhibition [2] 11.2% | viability increase [3] -0.55% | viability [4] 103% | viability [5] 93.2% | inhibition [6] 2.1% | RAM network inhibition [7] 4.18%

CSC1=NCCN1C(=O)c1ccco1
inactive: growth inhibition [1] 1.44% | growth inhibition [2] -4.79% | viability increase [3] 0.04% | viability [4] 103% | viability [5] 98.3% | inhibition [6] 0.865% | RAM network inhibition [7] 3.19%

Cc1ccc(-n2ncc3c(NCc4ccco4)ncnc32)c(C)c1
inactive: growth inhibition [1] -3.74% | growth inhibition [2] -9.7% | viability increase [3] -4.75% | viability [4] 97.3% | viability [5] 90.4% | inhibition [6] -0.12% | RAM network inhibition [7] -0.57%

CCOc1ccccc1C1CC(c2ccc(F)cc2)Nc2nc(N)nn21 (stereo unspecified)
inactive: growth inhibition [1] -2.63% | growth inhibition [2] 6.8% | viability increase [3] 1.61% | viability [4] 89.2% | viability [5] 90.1% | inhibition [6] 0.785% | RAM network inhibition [7] 2.07%

Cc1c(C(=O)NCc2cccnc2)oc2ccc(S(=O)(=O)N3CC(C)CC(C)C3)cc12 (stereo unspecified)
inactive: growth inhibition [1] -3.33% | growth inhibition [2] 16.4% | viability increase [3] -4.52% | viability [4] 93% | viability [5] 87.1% | inhibition [6] 1.87% | RAM network inhibition [7] 2.77%

CCN(Cc1ccccc1)S(=O)(=O)c1ccc(S(=O)(=O)N2CCN(CCC#N)CC2)cc1
inactive: growth inhibition [1] -8.36% | growth inhibition [2] -8.88% | viability increase [3] -4.88% | viability [4] 90.7% | viability [5] 83.9% | inhibition [6] 1% | RAM network inhibition [7] 5.6%

CCN(CC)CCCNC(=O)Cn1ncc2c(=O)oc3ccc(C)cc3c21
inactive: growth inhibition [1] -23.9% | growth inhibition [2] -25.6% | viability increase [3] -1.87% | viability [4] 101% | viability [5] 92.3% | inhibition [6] 2.04% | RAM network inhibition [7] 5.92%
